Experiment [1] deals with T1, Nitric oxide synthase 3 (Bos taurus) (UniProt P29473).
T1 sequence (whole entry): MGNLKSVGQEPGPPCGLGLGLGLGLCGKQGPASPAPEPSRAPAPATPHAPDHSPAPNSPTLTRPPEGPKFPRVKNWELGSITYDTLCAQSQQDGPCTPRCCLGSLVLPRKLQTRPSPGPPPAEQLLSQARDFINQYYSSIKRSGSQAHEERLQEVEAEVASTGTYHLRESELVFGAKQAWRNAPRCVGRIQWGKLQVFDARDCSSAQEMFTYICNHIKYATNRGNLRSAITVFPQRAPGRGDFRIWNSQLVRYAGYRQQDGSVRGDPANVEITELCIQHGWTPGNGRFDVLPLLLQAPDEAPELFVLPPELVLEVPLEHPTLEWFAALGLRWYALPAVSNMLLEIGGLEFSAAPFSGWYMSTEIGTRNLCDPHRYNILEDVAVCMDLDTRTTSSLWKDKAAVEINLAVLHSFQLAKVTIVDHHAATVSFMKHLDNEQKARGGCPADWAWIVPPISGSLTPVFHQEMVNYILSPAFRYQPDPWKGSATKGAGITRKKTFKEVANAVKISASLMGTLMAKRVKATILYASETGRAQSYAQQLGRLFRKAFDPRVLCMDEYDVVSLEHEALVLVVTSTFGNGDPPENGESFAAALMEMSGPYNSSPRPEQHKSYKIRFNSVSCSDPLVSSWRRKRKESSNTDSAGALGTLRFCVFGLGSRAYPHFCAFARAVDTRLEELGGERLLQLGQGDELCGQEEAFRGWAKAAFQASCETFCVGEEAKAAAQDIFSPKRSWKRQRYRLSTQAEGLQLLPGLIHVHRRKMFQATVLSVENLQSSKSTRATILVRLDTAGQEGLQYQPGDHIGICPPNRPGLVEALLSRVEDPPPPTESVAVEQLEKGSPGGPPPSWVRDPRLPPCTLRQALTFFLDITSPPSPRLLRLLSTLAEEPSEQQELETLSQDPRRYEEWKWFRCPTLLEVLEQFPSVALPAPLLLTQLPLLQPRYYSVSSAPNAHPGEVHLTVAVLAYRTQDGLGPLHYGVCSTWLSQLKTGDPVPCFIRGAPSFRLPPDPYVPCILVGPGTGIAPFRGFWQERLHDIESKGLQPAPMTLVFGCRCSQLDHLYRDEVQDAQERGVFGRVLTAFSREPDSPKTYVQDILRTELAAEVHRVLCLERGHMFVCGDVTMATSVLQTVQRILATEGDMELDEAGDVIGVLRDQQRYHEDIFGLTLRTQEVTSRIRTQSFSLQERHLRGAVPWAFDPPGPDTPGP
The experiment is described as follows: Inhibition of bovine eNOS expressed in insect Sf9 cells assessed as residual activity at 100 uM by Griess assay relative to control. An outline of the steps:
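Bovine eNOS from Sf9 cells. Reaction: triethanolamine buffer pH 7.5, 0.5 mM Ca2+, 10 µg/ml CaM, 10 µM H4B, FAD, FMN, 0.5 mM NADPH, 1 mM L-arginine, with 100 µM compound, 20 min at 37 °C. After NADPH removal by LDH/pyruvate, nitrite measured by Griess at 543 nm. Expressed as % residual activity versus 1% DMSO control, 5 experiments.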
(Griess reagent forms a coloured azo dye with nitrite.)

The target in experiment [2] is T2, Nitric oxide synthase, inducible (Mus musculus) (UniProt P29477).
T2 sequence (whole entry): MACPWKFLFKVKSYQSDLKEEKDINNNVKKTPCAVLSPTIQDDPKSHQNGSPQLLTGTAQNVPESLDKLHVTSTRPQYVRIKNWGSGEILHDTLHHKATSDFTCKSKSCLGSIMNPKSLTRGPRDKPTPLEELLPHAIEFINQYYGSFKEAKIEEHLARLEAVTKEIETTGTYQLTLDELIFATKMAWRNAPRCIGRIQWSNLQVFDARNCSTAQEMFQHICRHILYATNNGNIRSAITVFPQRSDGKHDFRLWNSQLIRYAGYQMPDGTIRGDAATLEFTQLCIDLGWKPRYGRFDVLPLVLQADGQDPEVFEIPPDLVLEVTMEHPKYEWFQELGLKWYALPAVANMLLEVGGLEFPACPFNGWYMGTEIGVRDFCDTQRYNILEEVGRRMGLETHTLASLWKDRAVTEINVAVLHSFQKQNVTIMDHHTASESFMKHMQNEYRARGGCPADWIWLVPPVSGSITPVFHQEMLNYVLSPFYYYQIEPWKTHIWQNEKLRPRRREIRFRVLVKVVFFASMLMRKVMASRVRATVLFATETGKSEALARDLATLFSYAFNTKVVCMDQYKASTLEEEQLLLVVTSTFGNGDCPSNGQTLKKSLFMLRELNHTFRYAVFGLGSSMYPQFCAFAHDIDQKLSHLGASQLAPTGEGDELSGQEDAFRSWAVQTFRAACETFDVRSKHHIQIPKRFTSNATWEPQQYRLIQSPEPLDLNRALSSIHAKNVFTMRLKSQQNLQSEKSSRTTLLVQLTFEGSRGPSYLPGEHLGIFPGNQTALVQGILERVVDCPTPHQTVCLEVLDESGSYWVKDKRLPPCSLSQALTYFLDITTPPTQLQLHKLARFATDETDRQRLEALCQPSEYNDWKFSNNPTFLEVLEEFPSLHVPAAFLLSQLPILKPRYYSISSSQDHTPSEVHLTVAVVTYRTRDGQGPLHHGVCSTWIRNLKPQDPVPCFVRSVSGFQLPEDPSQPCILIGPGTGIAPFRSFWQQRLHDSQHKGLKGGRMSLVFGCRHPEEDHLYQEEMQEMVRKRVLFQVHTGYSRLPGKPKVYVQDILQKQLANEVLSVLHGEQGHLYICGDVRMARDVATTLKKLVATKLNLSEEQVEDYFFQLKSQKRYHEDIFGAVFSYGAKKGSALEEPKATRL
The experiment is described as follows: Inhibition of mouse recombinant iNOS expressed in Escherichia coli assessed as conversion of [gamma-14C]L-arginine to [14C]L-citrulline at 100 uM by radioactive assay relative to control. The arrangement: scale not given: the % may be the effect or the level left. An outline of the steps: (§1)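 Purified enzymes: rat nNOS from S. cerevisiae, murine iNOS and bovine eNOS from E. coli. Reaction 5 min at 37 °C in 50 mM Hepes pH 7.4 with DTT, 1 mM NADPH, H4B, FAD, FMN, [14C]L-arginine (2.5 µM L-arginine) and 100 µM compound in 1% DMSO. nNOS/eNOS also got 1 mM CaCl2 and CaM, which iNOS lacked. [14C]citrulline isolated on Dowex and counted by scintillation; % of DMSO control, n=3.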

The target in experiment [3] is T1, Nitric oxide synthase 3 (Bos taurus). Briefly: Inhibition of bovine recombinant eNOS expressed in Escherichia coli assessed as conversion of [gamma-14C]L-arginine to [14C]L-citrulline at 100 uM by radioactive assay relative to control. The arrangement: scale not given: the % may be the effect or the level left. An outline of the steps: as §1

This note sets out measurements from ChEMBL document CHEMBL1152488, “Synthesis and evaluation of pyrido[1,2-a]pyrimidines as inhibitors of nitric oxide synthases” (Eur J Med Chem, 2009).

Each structure is given as a SMILES string.

In the case of `CC1=CC=CC2=NCC(C(=O)c3ccc(Br)cc3)CN12` (centres undefined), the Activity in experiment [1] turned out to be 93%.

In the case of `CC(=N)NCc1cccc(CN)c1`, the Activity in experiment [1] is 107%. Consider `CC1=CC2=NCC(C(=O)c3ccccc3)CN2C=C1` (centres undefined), for which the Activity in experiment [1] came out at 40%. For `CC1=CC2=NCC(C(=O)c3ccc4cc(C)ccc4c3)CN2C(C)=C1.[O-][Cl+3]([O-])([O-])O` (centres undefined), the results for the Activity in experiment [2] and in experiment [3] were 28% and 17%, respectively. Regarding `CC1=CC2=NCC(C(=O)c3ccc(F)cc3)CN2C=C1` (centres undefined), the Activity in experiment [1] was determined as 37%. The same measure, in the same setting: as for `O=C(c1ccc(Br)cc1)C1CN=C2C=CC=CN2C1` (centres undefined), the figure is 86%.

As to `CC1=CC2=NCC(C(=O)c3ccc(Br)cc3)CN2C=C1` (centres undefined), the Activity in experiment [1] was determined as 72%.

For the compound `CC1=CC2=NCC(C(=O)c3ccc4ccccc4c3)CN2C=C1` (centres undefined), the Activity in experiment [1] amounted to 50%. `COc1ccc2cc(C(=O)C3CN=C4C=C(C)C=CN4C3)ccc2c1` (centres undefined): in experiment [1], the Activity came out at 80%. `CCCNC(=N)NCCC[C@H](N)C(=O)O`: the Activity in experiment [1] amounted to 93%. As to `CC1=CC=CC2=NCC(C(=O)c3ccc(C)cc3)CN12.[O-][Cl+3]([O-])([O-])O` (centres undefined), the Activity came to 101% in experiment [1], 66% in experiment [2] and 84% in experiment [3].

`COc1ccc(C(=O)C2CN=C3C=C(C)C=CN3C2)cc1F.[O-][Cl+3]([O-])([O-])O` (centres undefined): the Activity in experiment [2] was 45%; in experiment [3] it was 59%. Consider `O=C(c1ccc(Cl)c(Cl)c1)C1CN=C2C=CC=CN2C1.[O-][Cl+3]([O-])([O-])O` (centres undefined), for which the Activity in experiment [1] came to 83%; in experiment [2], 85%; in experiment [3], 83%. Turning to `COc1ccc(-c2ccc(C(=O)C3CN=C4C=C(C)C=CN4C3)cc2)cc1.Cl` (centres undefined), the Activity in experiment [2] stood at 13%; in experiment [3] it was 15%. Consider `COc1ccc(C(=O)C2CN=C3C=CC=C(C)N3C2)cc1OC.[O-][Cl+3]([O-])([O-])O` (centres undefined), for which the Activity in experiment [1] amounted to 90%; in experiment [2], 91%; in experiment [3] it was 81%. In the case of `CC1=CC2=NCC(C(=O)c3ccc(-c4ccc(Br)cc4)cc3)CN2C=C1.[O-][Cl+3]([O-])([O-])O` (centres undefined), the values for the Activity in experiment [2] and in experiment [3] were 19% and 65%, respectively.

Take `CC1=CC=CC2=NCC(C(=O)c3ccc4ccccc4c3)CN12` (centres undefined): the Activity in experiment [1] stood at 75%.

Turning to `CC1=CC2=NCC(C(=O)c3ccc(OCc4ccc(Cl)cc4)cc3)CN2C=C1.[O-][Cl+3]([O-])([O-])O` (centres undefined), the Activity in experiment [2] amounted to 25%; in experiment [3], 2%.

In the case of `CC1=CC2=NCC(C(=O)c3ccc(Cl)cc3)CN2C=C1` (centres undefined), the Activity in experiment [1] stood at 20%. In the case of `CC1=CC2=NCC(C(=O)c3ccc4cc(C)ccc4c3)CN2C=C1.[O-][Cl+3]([O-])([O-])O` (centres undefined), the Activity in experiment [1] is 49%; in experiment [2] it was 13%; in experiment [3] it was 48%.

Consider `CC1=CC2=NCC(C(=O)c3ccc(OCc4ccc(Br)cc4)cc3)CN2C=C1.Cl` (centres undefined), for which the Activity was found to be 62% in experiment [2] and 77% in experiment [3].

Consider `CC1=CC2=NCC(C(=O)c3ccc(-c4ccc(Br)cc4)cc3)CN2C(C)=C1` (centres undefined), for which the Activity was determined as 35% in experiment [2] and 32% in experiment [3]. As for `CC1=CC=CC2=NCC(C(=O)c3ccc(F)cc3)CN12.[O-][Cl+3]([O-])([O-])O` (centres undefined), the Activity in experiment [1] came to 41%; in experiment [2], 66%; in experiment [3], 71%. With `CC1=CC2=NCC(C(=O)c3ccc(OCc4ccc(C#N)cc4)cc3)CN2C=C1.[O-][Cl+3]([O-])([O-])O` (centres undefined), the figures for the Activity in experiment [2] and in experiment [3] were 30% and 44%, respectively. Take `CC1=CC2=NCC(C(=O)c3ccc(-c4ccc(C#N)cc4)cc3)CN2C=C1.Cl` (centres undefined): the Activity in experiment [2] and in experiment [3] was 18% each time. Regarding `CCSC(=N)N`, the Activity in experiment [1] was determined as 27%. On to `N=C(NCCC[C@H](N)C(=O)O)N[N+](=O)[O-]`, for which the Activity worked out at 15% in experiment [2] and 5% in experiment [3]. Take `CC1=CC2=NCC(C(=O)c3ccc(-c4ccccc4)cc3)CN2C=C1` (centres undefined): the Activity in experiment [1] was 17%.

Take `O=C(c1ccc2ccccc2c1)C1CN=C2C=CC=CN2C1` (centres undefined): in experiment [1], the Activity came to 80%.
